Calls of active or inactive are those of the source. No cut-off for these calls is given here.
What was measured:
MCF7 = assay: Antiproliferative activity against human MCF7 cells for 72 hrs by cyquant assay; type: functional, cell-based; conditions: MCF7, 72 h
Outline: (§1)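 CyQuant proliferation assay after 72 h compound exposure of cultured cells; relative viability normalized to DMSO-treated control; IC50 values derived. Glioma lines grown in RPMI or DMEM with 10% FBS and 1% nonessential amino acids.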

[1] = Cytotoxicity against mouse NIH/3T3 cells after 72 hrs by cyquant cells; type: cell-based; conditions: NIH3T3, 72 h; outline: as §1
U-251 = assay: Antiproliferative activity against human U251MG cells at 5 uM for 72 hrs by cyquant assay; type: functional; outline: as §1
MDA-MB-231 [2] = assay: Antiproliferative activity against human MDA-MB-231 cells at 5 uM for 72 hrs by cyquant assay; type: functional, cell-based
SF-295 = assay: Antiproliferative activity against human SF295 cells at 5 uM for 72 hrs by cyquant assay; type: functional, cell-based
[3] = Cytotoxicity against mouse NIH/3T3 cells at 5uM after 72 hrs by cyquant cells; type: cell-based; conditions: nih3t3, 72 h; outline: as §1
[4] = molecular target: Signal transducer and activator of transcription 3 (Mus musculus) (UniProt P42227); assay: Inhibition of Stat3 dimer DNA binding activity in mouse NIH3T3/vSrc nuclear extract at 5 uM preincubated for 30 mins followed by addition of radiolabeled probe hSIE for 30 mins by EMSA
Chain of Signal transducer and activator of transcription 3 (Mus musculus) (P42227 whole entry): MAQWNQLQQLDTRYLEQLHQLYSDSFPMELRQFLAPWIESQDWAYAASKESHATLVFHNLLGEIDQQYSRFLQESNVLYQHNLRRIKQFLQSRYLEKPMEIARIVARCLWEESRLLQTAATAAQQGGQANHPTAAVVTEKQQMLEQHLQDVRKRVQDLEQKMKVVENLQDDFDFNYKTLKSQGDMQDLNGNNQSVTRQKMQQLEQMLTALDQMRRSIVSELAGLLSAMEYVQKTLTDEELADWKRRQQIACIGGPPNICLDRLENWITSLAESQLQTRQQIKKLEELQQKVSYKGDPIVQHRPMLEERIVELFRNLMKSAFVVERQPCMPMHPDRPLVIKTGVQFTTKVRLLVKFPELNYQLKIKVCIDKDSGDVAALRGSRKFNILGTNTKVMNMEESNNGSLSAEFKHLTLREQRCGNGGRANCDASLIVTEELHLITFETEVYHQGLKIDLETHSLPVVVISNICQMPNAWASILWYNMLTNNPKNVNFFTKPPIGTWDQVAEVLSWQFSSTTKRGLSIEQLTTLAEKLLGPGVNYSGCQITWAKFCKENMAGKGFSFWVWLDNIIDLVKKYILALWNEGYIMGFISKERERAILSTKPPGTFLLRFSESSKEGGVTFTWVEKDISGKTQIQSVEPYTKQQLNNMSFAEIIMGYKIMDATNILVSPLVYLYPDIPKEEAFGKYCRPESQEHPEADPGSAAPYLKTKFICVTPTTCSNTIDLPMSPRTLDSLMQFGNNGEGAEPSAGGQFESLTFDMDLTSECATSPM

NIH3T3 = assay: Inhibition of Stat5 dimer DNA binding activity in EGF-stimulated mouse NIH3T3 nuclear extract expressing human EGFR at 5 uM preincubated for 30 mins followed by addition of radiolabeled probe MGFe for 30 mins by EMSA; type: cell-free
[5] = molecular target: T1, Signal transducer and activator of transcription 1 (Mus musculus) (UniProt P42225); assay: Inhibition of Stat1 dimer DNA binding activity in EGF-stimulated mouse NIH3T3 nuclear extract expressing human EGFR at 5 uM preincubated for 30 mins followed by addition of radiolabeled probe hSIE for 30 mins by EMSA
T1 sequence (whole entry): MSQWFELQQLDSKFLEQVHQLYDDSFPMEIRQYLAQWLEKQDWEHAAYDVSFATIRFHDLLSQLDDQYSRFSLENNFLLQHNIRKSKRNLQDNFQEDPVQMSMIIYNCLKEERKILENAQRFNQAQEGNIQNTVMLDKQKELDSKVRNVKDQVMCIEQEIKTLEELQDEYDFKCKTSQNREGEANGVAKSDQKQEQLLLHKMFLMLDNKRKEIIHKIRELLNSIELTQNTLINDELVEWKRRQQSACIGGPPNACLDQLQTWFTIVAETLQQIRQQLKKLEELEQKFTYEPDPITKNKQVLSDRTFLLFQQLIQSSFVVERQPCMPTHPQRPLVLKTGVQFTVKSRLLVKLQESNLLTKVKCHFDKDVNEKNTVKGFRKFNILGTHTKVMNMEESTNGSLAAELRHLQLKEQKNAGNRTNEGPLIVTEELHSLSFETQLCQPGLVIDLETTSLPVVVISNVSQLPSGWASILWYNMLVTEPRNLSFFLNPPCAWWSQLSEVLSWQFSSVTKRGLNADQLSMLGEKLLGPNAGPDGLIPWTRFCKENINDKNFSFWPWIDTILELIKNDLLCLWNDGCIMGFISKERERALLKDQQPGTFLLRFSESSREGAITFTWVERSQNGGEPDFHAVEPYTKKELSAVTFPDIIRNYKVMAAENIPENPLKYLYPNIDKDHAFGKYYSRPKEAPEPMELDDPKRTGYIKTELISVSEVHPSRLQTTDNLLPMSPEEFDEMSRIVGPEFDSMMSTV

[6] = molecular target: T2, Signal transducer and activator of transcription 3 (Homo sapiens, UniProt P40763); assay: Inhibition of Stat3 activity in human U251MG cells assessed as phosphorylated Stat3 level at 5 uM by immunoblot analysis; type: cell-based; conditions: U-251, TDE = time-dependent effect
T2 sequence (P40763 whole entry): as the sequence (P42227 whole entry) above, with D760E counted along it

[7] = molecular target: T2, Signal transducer and activator of transcription 3; assay: Binding affinity to Stat3 (unknown origin) by NMR analysis
[8] = Antiproliferative activity against human U251MG cells for 72 hrs by cyquant assay; type: functional, cell-based; conditions: U-251, 72 h; outline: as §1
MDA-MB-231 [9] = assay: Antiproliferative activity against human MDA-MB-231 cells for 72 hrs by cyquant assay; type: functional, cell-based; conditions: MDA-MB-231, 72 h; outline: as §1
[10] = Antiproliferative activity against human U373MG cells for 72 hrs by cyquant assay; type: functional, cell-based, U-373MG ATCC; conditions: U373 MG; outline: as §1
[11] = Antiproliferative activity against human SF295 cells for 72 hrs by cyquant assay; type: functional, cell-based; conditions: SF-295, 72 h; outline: as §1
[12] = molecular target: T2, Signal transducer and activator of transcription 3; assay: Inhibition of Stat3 activity in human U251MG cells assessed as phosphorylated Stat3 level after 2 hrs by immunoblot analysis; type: cell-based; conditions: U-251
Outline: (§2)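 U251MG cells treated with 5 μM compound for 0–24 h, or with 0–5 μM for 2 h. Whole-cell lysates immunoblotted for pStat3, Stat3, GAPDH. Control was 0.025% DMSO-treated cells.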

[13] = molecular target: T3, Signal transducer and activator of transcription 1/ 3 (Mus musculus) (UniProt P42227+P42225); conditions: NIH3T3, 5 uM
[14] = molecular target: Signal transducer and activator of transcription 3 (Mus musculus) (UniProt P42227); conditions: NIH3T3, 5 uM
[15] = molecular target: T2, Signal transducer and activator of transcription 3; conditions: U-251, 5 uM
[16] = molecular target: T3, Signal transducer and activator of transcription 1/ 3 (Mus musculus); assay: Inhibition of Stat1:Stat3 dimer DNA binding activity in EGF-stimulated mouse NIH3T3 nuclear extract expressing human EGFR assessed as residual activity at 5 uM preincubated for 30 mins followed by addition of radiolabeled probe hSIE for 30 mins by EMSA; type: cell-free
[17] = molecular target: Signal transducer and activator of transcription 3 (Mus musculus) (UniProt P42227); assay: Inhibition of Stat3 dimer DNA binding activity in EGF-stimulated mouse NIH3T3 nuclear extract expressing human EGFR assessed as residual activity at 5 uM preincubated for 30 mins followed by addition of radiolabeled probe hSIE for 30 mins by EMSA
[18] = molecular target: T1, Signal transducer and activator of transcription 1 (Mus musculus); assay: Inhibition of Stat1 dimer DNA binding activity in EGF-stimulated mouse NIH3T3 nuclear extract expressing human EGFR assessed as residual activity at 5 uM preincubated for 30 mins followed by addition of radiolabeled probe hSIE for 30 mins by EMSA
[19] = molecular target: T2, Signal transducer and activator of transcription 3; assay: Inhibition of Stat3 activity in human U251MG cells assessed as phosphorylated Stat3 level at 5 uM after 0.5 to 24 hrs by immunoblot analysis; type: cell-based; conditions: U-251; outline: as §2

Compound | IC50 [1] | inhibition (U-251) | inhibition (MDA-MB-231 [2]) | inhibition (SF-295) | Activity [3] | inhibition [4] | inhibition (NIH3T3) | inhibition [5] | IC50 [8] | further results
C=C(C)C(=O)O[C@H]1C[C@@H](C)[C@]2(O)CC[C@](C)(/C=C3/OC(=O)C(COC(C)=O)=C31)O2 | 7.1 µM | Active | Active | Active | Toxic | Active | inactive | inactive | 2.6 µM | IC50 (MCF7): 7.7 µM; inhibition [6]: tde; Activity [7]: Dose-dependent effect; IC50 (MDA-MB-231 [9]): 5.2 µM; IC50 [10]: 8.3 µM; IC50 [11]: 9.1 µM
CC(C)=CCC/C(C)=C/C(=O)OCC1=C2/C(=C\[C@@]3(C)CC[C@](O)(O3)[C@H](C)C[C@@H]2O)OC1=O | > 5 µM | Active |  |  |  | Active |  | Active | 1 µM | inhibition [12]: Dose-dependent effect; inhibition [13]: Active; inhibition [14]: Active; inhibition [15]: inactive
C/C=C(/C)C(=O)O[C@H]1C[C@@H](C)[C@]2(O)CC[C@](C)(/C=C3/OC(=O)C(CO)=C31)O2 |  | Active | inactive | inactive | Non-toxic | Active | inactive | inactive |  | Activity [16]: 71%; Activity [17]: 63%; Activity [18]: 61%; inhibition [19]: Active

From ChEMBL document CHEMBL3627612, “Hirsutinolide Series Inhibit Stat3 Activity, Alter GCN1, MAP1B, Hsp105, G6PD, Vimentin, TrxR1, and Importin α-2 Expression, and Induce Antitumor Effects against Human Glioma” (J Med Chem, 2015)
